TNAP act mid DEA: activators of human TNAP at intermediate phosphate acceptor | P05186 | purified TNAP, CDP-star luminescence, 100 mM DEA, 30 min; stronger effect = higher value; scale: 0 levamisole-inhibited, 1 vehicle-only enzyme | activation factor at 20 µM | 64,000 tested, under 10 active;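 active = activation factor of at least 2 at 20 µM, relative to controls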
S1P1 ag pot: agonists and agonism potentiators of human S1P1 receptor. 0.57% of 56,000 active. P21453. AID 449. activation, % at 9.5 µM. S1P1 CRE-bla cells, forskolin, beta-lactamase FRET, potentiator mode; S1P1 agonist co-added at EC20, 2 nM; 100% = saturating reference agonist, 0% = basal;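 active = activation above a cutoff set at the mean activation of all tested compounds plus 3 SD, cut at about 54% in these data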;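 note: forskolin at 4 µM as EC80 and the EC20 agonist is SEW2871; 100% = SEW2871 at its EC100 plus forskolin at EC80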
D1 allo mod: allosteric modulators of human D1 dopamine receptor. P21728. HEK293 D1, CRE-luciferase, dopamine EC30 potentiation; actives deviate in either direction. 5.9% of 58,000 active. B-score at 10 µM;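 active = luminescence count or its row- and column-corrected plate score outside the 99.7% band of the plate's sample wells, on either side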
Target sequence (P21728 whole entry, looked up): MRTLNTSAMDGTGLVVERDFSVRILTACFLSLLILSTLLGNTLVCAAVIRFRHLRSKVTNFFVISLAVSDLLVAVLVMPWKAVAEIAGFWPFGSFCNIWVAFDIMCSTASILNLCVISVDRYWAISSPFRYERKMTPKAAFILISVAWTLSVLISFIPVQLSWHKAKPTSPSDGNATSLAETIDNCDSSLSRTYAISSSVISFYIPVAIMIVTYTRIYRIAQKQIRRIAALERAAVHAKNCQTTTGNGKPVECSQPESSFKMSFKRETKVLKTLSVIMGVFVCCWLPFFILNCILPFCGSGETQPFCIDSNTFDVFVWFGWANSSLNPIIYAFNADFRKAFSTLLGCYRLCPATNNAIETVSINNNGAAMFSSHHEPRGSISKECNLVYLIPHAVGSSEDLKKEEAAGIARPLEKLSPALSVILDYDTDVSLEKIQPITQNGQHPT
M1 antagonist: blocks the rat M1 muscarinic receptor response to acetylcholine; AID 628; 3.4% of 64,000 active; CHO-M1 cells, Fluo-4 calcium, ACh EC80 antagonist mode; stronger effect = lower value; B-score at 10 µM;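 active = calcium fluorescence response, raw or row-and-column corrected B-score, differing from the plate sample mean either way at a set confidence level, mostly lower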
S1P3 agonist: activates the human S1P3 receptor; Q99500; S1P3 NFAT-BLA reporter cells, agonism, FRET ratio; relative to 1 µM S1P, basal subtracted; 0.1% of 60,000 active; AID 373; activation, % at 4.5 µM;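 active = activation above the screen-wide mean plus 3 SD, cut at about 4.5% in these data, passing the limit was not always enough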
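material = human S1P3 NFAT-BLA reporter CHO cells | schedule = 4 h compound at 37 °C, 2 h substrate at RT | measured by = fluorescent BLA substrate, ex 405 nm, em 460/535 nm ratio | controls = 1 µM S1P reference | replication = primary once, confirmation triplicate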
M1 ag: agonists of M1 muscarinic receptor; 3% of 64,000 active; CHO-M1 cells, Fluo-4 calcium fluorescence, agonist mode; stronger effect = higher value; B-score at 10 µM;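 active = fluorescence rise, raw or as B-score row- and column-corrected plate score, outside the 99.7% band of its plate's samples, either direction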
M1 antag confirm: M1 muscarinic receptor (rat) antagonism, confirmed; shares compounds with M1 antagonist; CHO-M1 cells, Fluo-4 calcium, ACh EC80 antagonism; stronger effect = lower value; calcium response (max-min fluorescence) at 10 µM; 43% of 1,700 active;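 active = calcium response below the same-plate mean of wells given acetylcholine alone at its 80%-effect dose, minus 3 SD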;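 note: raw fluorescence intensity difference in arbitrary instrument units and not normalized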
mGluR4 antag: acts on human mGluR4 in M1 antagonist selectivity test | AID 678 | shares compounds with M1 antagonist | 0.9% of 1,700 active | CHO-mGluR4 calcium flux, Fluo-4 fluorescence, glutamate EC80; stronger effect = lower value | fluorescence response (max-min) at 10 µM;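 active = fluorescence response below the plate's average for near-maximal glutamate wells, less 3 SD of those wells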;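 note: raw unnormalized fluorescence span taken in the window right after glutamate addition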
* = called active by the depositor. Hits are enriched below; roughly 11% of the tested compounds scored in any of these assays.

What do the screens show for `O=C(CSc1ncnc2nc[nH]c12)N1CCOCC1`?
TNAP act mid DEA: 1; D1 allo mod: 0.14; M1 antagonist: 0.3; S1P3 agonist: -1; M1 ag: -0.4

What do the screens show for `Cc1cc(Oc2ccc(-c3ccccc3)cc2)nc(N2CCOCC2)n1`?
TNAP act mid DEA: 0.9; S1P1 ag pot: -6; D1 allo mod: 0.6; M1 antagonist: 0.24; S1P3 agonist: 0; M1 ag: -0.81

What do the screens show for `Cn1c(=O)n(Cc2ccccc2)c2ccccc21`?
TNAP act mid DEA: 1; S1P1 ag pot: -16; D1 allo mod: 1.2; M1 antagonist: 0.59; S1P3 agonist: -1; M1 ag: -0.36

How did CCOC(=O)c1c(CN(CC)CC)oc2cc(Br)c(O)cc12 do in these assays?
TNAP act mid DEA: 1; S1P1 ag pot: -46; D1 allo mod: 2.5; M1 antagonist: -2*; S1P3 agonist: 0; M1 ag: -0.43; M1 antag confirm: 679; mGluR4 antag: 217

How did Cc1nc(N2CCN(Cc3nc4ccccc4[nH]3)CC2)c2oc3ccccc3c2n1 do in these assays?
TNAP act mid DEA: 1; M1 antagonist: -0.67; M1 ag: 3.6

What do the screens show for `CCCN(CCC)CCCNC(=O)c1ccc2c(c1)N(CC)C(=O)c1ccccc1S2=O` (stereo not given)?
TNAP act mid DEA: 1; S1P1 ag pot: -1; D1 allo mod: -0.076; M1 antagonist: -4.2*; S1P3 agonist: 0; M1 ag: -0.4; M1 antag confirm: 328*; mGluR4 antag: 202

Results for CN1CCCN(C(c2ccccc2)c2ccc(Cl)cc2)CC1 (stereo not given) ?
TNAP act mid DEA: 0.9; S1P1 ag pot: 26; D1 allo mod: -3.3; M1 antagonist: -16*; S1P3 agonist: -2; M1 ag: 0.81; M1 antag confirm: 14*; mGluR4 antag: 214

Results for Cc1ccc2c(CN3CCN(Cc4ccc5c(c4)OCO5)CC3)cc(=O)oc2c1C ?
TNAP act mid DEA: 0.9; S1P1 ag pot: -8; D1 allo mod: -0.28; M1 antagonist: -2.3*; S1P3 agonist: -1; M1 ag: 0.13; M1 antag confirm: 475*; mGluR4 antag: 256

How did Cc1cc(C(F)(F)F)nn1CCCNC(=O)c1cnccn1 do in these assays?
TNAP act mid DEA: 0.9; S1P1 ag pot: -16; D1 allo mod: -0.46; M1 antagonist: -0.14; S1P3 agonist: 0; M1 ag: -0.26

What do the screens show for `O=C1CC(O)(C(F)(F)F)Oc2c1ccc1ccccc21` (stereo not given)?
TNAP act mid DEA: 0.9; S1P1 ag pot: 20; D1 allo mod: -0.77; M1 antagonist: -1.2; S1P3 agonist: 1; M1 ag: 8.4

How did Cc1ccc(C)c(N2C(=O)CC(N3CCN(Cc4ccc5c(c4)OCO5)CC3)C2=O)c1 (stereo not given) do in these assays?
TNAP act mid DEA: 0.9; S1P1 ag pot: -20; D1 allo mod: -0.7; M1 antagonist: -2.9*; S1P3 agonist: -1; M1 ag: -0.59; M1 antag confirm: 542*; mGluR4 antag: 178

What do the screens show for `COc1ccccc1N1CCN(C(=O)CCCCn2c(=O)[nH]c3ccsc3c2=O)CC1`?
TNAP act mid DEA: 0.9; S1P1 ag pot: -7; D1 allo mod: 0.17; M1 antagonist: 0.19; S1P3 agonist: 0; M1 ag: 0.28

Results for CCCS(=O)(=O)N1CCCC(C(=O)N2CCC(Cc3ccccc3)CC2)C1 (stereo not given) ?
TNAP act mid DEA: 1; S1P1 ag pot: -3; D1 allo mod: -0.74; M1 antagonist: -5.2*; S1P3 agonist: -1; M1 ag: -0.39; M1 antag confirm: 577; mGluR4 antag: 260

How did O=C(Cn1nnc(-c2cccc(C(F)(F)F)c2)n1)N1CCOCC1 do in these assays?
TNAP act mid DEA: 1; D1 allo mod: -1.7; M1 antagonist: -2.1*; S1P3 agonist: 0; M1 ag: -0.77; M1 antag confirm: 661; mGluR4 antag: 182

How did CC1CCN(CCc2nc3cc(NC(=O)Nc4ccccc4)ccc3n2C)CC1 do in these assays?
TNAP act mid DEA: 1.1; S1P1 ag pot: 15; D1 allo mod: -0.24; M1 antagonist: -10*; S1P3 agonist: 1; M1 ag: -1.1; M1 antag confirm: 302*; mGluR4 antag: 209

How did Nn1c(-c2ccccn2)nnc1-c1ccccn1 do in these assays?
TNAP act mid DEA: 1; S1P1 ag pot: -2; D1 allo mod: -0.23; M1 antagonist: -3.1*; S1P3 agonist: 0; M1 ag: 0.62; M1 antag confirm: 683; mGluR4 antag: 231

How did COc1ccc2oc(C(=O)c3ccccc3)c(NC(=O)CN3CCN(C)CC3)c2c1 do in these assays?
TNAP act mid DEA: 0.9; S1P1 ag pot: -2; D1 allo mod: 0.12; M1 antagonist: -3.2*; S1P3 agonist: -1; M1 ag: 0.23; M1 antag confirm: 416; mGluR4 antag: 252

What do the screens show for `O=C(CCN1CCc2ccccc2C1)c1ccc2c(c1)OCCO2`?
TNAP act mid DEA: 0.9; S1P1 ag pot: 42; D1 allo mod: -1.1; M1 antagonist: -5.7*; S1P3 agonist: 0; M1 ag: -0.17; M1 antag confirm: 487*; mGluR4 antag: 254

What do the screens show for `COc1ccccc1Nc1nc2ccccc2n1C`?
TNAP act mid DEA: 0.9; S1P1 ag pot: 7; D1 allo mod: -2.6; M1 antagonist: -4.4*; S1P3 agonist: -1; M1 ag: 0.062; M1 antag confirm: 489; mGluR4 antag: 209

Results for CC(=O)Nc1coc2ccc(Br)cc12 ?
TNAP act mid DEA: 0.9; S1P1 ag pot: 21; D1 allo mod: -0.25; M1 antagonist: -0.46; S1P3 agonist: -2; M1 ag: 0.033

What do the screens show for `CC(=O)OCc1c(F)c(F)c(-n2nc(C)cc2C)c(F)c1F`?
TNAP act mid DEA: 0.9; S1P1 ag pot: 4; D1 allo mod: -0.98; M1 antagonist: -0.59; S1P3 agonist: -1; M1 ag: 0.012

Results for Cc1nn(C)c(C)c1S(=O)(=O)N1CCCC(C(=O)N2CCN(c3ccccc3)CC2)C1 (stereo not given) ?
TNAP act mid DEA: 1; S1P1 ag pot: 5; D1 allo mod: -0.19; M1 antagonist: -2.3*; S1P3 agonist: -1; M1 ag: -0.74; M1 antag confirm: 617; mGluR4 antag: 257

How did CCN1CCN(Cc2cc(=O)oc3cc(C)cc(C)c23)CC1 do in these assays?
TNAP act mid DEA: 0.9; S1P1 ag pot: -9; D1 allo mod: -1.4; M1 antagonist: -1.2*; S1P3 agonist: -1; M1 ag: -2.1; M1 antag confirm: 461*; mGluR4 antag: 253

How did CCOC(=O)C1CCN(C(=O)Nc2ccc3c(c2)nc(C)n3C)CC1 do in these assays?
TNAP act mid DEA: 0.9; D1 allo mod: -0.95; M1 antagonist: 0.2; S1P3 agonist: -1; M1 ag: 0.55

Source: PubChem
